Key:
Assay type in all cases: functional, cell-based
HCC1806 [1] = assay: Antiproliferative activity against ER, PR, HER2-deficient human HCC1806 cells as growth inhibition after 24 hrs by MTT assay; conditions: HCC1806, 24 h
Method in brief: (§1)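 Cells were seeded at 2x10^4/well and left to attach overnight. Compounds in DMSO were diluted in medium and applied for 24, 48, 72 or 96 h. Cells were then PBS-washed and given 0.5 mg/mL MTT (pH 7.4) at 37 °C for 4 h. Formazan was dissolved in acid isopropanol. IC50 came from dose-response curves by exponential decay fitting (r2>0.9), with 95% CI.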

HCC1806 [2] = assay: Antiproliferative activity against ER, PR, HER2-deficient human HCC1806 cells as growth inhibition after 48 hrs by MTT assay; conditions: HCC1806, 48 h; method in brief: as §1
HCC1806 [3] = assay: Antiproliferative activity against ER, PR, HER2-deficient human HCC1806 cells as growth inhibition after 72 hrs by MTT assay; conditions: HCC1806, 72 h; method in brief: as §1
HCC1806 [4] = assay: Antiproliferative activity against ER, PR, HER2-deficient human HCC1806 cells as growth inhibition after 96 hrs by MTT assay; conditions: HCC1806, 96 h; method in brief: as §1
HCC1954 [5] = assay: Antiproliferative activity against human HCC1954 cells expressing HER2 assessed as growth inhibition after 24 hrs by MTT assay; conditions: HCC1954, 24 h; method in brief: as §1
HCC1954 [6] = assay: Antiproliferative activity against human HCC1954 cells expressing HER2 assessed as growth inhibition after 48 hrs by MTT assay; conditions: HCC1954, 48 h; method in brief: as §1
HCC1954 [7] = assay: Antiproliferative activity against human HCC1954 cells expressing HER2 assessed as growth inhibition after 72 hrs by MTT assay; conditions: HCC1954, 72 h; method in brief: as §1
HCC1954 [8] = assay: Antiproliferative activity against human HCC1954 cells expressing HER2 assessed as growth inhibition after 96 hrs by MTT assay; conditions: HCC1954, 96 h; method in brief: as §1
MCF7 [9] = assay: Antiproliferative activity against human MCF7 cells expressing ER and BRCA2 assessed as growth inhibition after 24 hrs by MTT assay; conditions: MCF7, 24 h; method in brief: as §1
MCF7 [10] = assay: Antiproliferative activity against human MCF7 cells expressing ER and BRCA2 assessed as growth inhibition after 48 hrs by MTT assay; conditions: MCF7, 48 h; method in brief: as §1
MCF7 [11] = assay: Antiproliferative activity against human MCF7 cells expressing ER and BRCA2 assessed as growth inhibition after 72 hrs by MTT assay; conditions: MCF7, 72 h; method in brief: as §1
MCF7 [12] = assay: Antiproliferative activity against human MCF7 cells expressing ER and BRCA2 assessed as growth inhibition after 96 hrs by MTT assay; conditions: MCF7, 96 h; method in brief: as §1

Which IC50 (HCC1806 [1]) does the source give for `COc1ccc([C@H]2SCc3c(CO)c(CO)c(C)n32)cc1` here?
Its IC50 is 89 µM.

And the IC50 (HCC1806 [2])?
The IC50 was 28 µM.

What about the IC50 (HCC1806 [3]) of the same compound?
Its IC50 is 19.4 µM.

What about the IC50 (HCC1806 [4]) of the same compound?
The IC50 was 12.3 µM.

What about the IC50 (HCC1954 [5]) of the same compound?
Its IC50 is over 100 µM.

And the IC50 (HCC1954 [6])?
The IC50 was 84.4 µM.

And the IC50 (HCC1954 [7])?
The IC50 was 56.1 µM.

And the IC50 (HCC1954 [8])?
The IC50 was 19.2 µM.

What about the IC50 (MCF7 [9]) of the same compound?
Its IC50 is over 100 µM.

And the IC50 (MCF7 [10])?
Its IC50 is 46.9 µM.

What about the IC50 (MCF7 [11]) of the same compound?
The IC50 was 32.7 µM.

What about the IC50 (MCF7 [12]) of the same compound?
Its IC50 is 6.6 µM.

— ChEMBL document CHEMBL3259519, “Targeting triple-negative breast cancer cells with 6,7-bis(hydroxymethyl)-1H,3H-pyrrolo[1,2-c]thiazoles” (Eur J Med Chem, 2014)
